# Screening results as filed in PubChem BioAssay.
# A selection: hits, their analogues and other compounds. The true share with any hit is near 4.6%.
# HDAC3 inh = inhibitors of human histone deacetylase 3. O15379. recombinant HDAC3, fluorogenic peptide/trypsin coupled, fluorescence. inhibition, % at 8.3 µM. 320,000 compounds, 0.15% hits. AID 2718; in the data active = inhibition above about 26%, passing the limit was not always enough
# UCH37 inh = inhibitors of human deubiquitinating enzyme UCH37. purified proteasome/UCH37, Ub-AMC cleavage fluorescence. inhibition, % (test concentration not listed). 330,000 compounds, 0.33% hits. AID 588478;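 active = mean inhibition over replicate wells above about 20%, limit read from the data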;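 also: 0% = compound-free wells with enzyme and 100% = wells lacking proteasome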
# Target sequence (Q9Y5K5 whole entry, looked up): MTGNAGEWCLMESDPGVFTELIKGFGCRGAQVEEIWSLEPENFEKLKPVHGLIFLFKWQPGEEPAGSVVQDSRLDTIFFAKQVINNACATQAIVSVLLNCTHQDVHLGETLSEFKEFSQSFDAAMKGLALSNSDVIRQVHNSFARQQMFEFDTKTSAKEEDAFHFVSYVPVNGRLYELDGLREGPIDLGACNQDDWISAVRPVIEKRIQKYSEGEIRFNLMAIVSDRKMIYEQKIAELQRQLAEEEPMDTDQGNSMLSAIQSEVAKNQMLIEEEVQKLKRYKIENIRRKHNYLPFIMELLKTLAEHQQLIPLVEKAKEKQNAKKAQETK
#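 Assay system: Proteasome-bound UCH37. Buffer or medium: pH 7.4 Tris-HCl (50 mM) with ovalbumin, ATP-MgCl2, DTT. Incubation: 30 min preincubation with enzyme, 25 min cleavage at room temperature. Measured by: fluorescence, ex 355 nm, em 460 nm. Read-out basis: percent inhibition. Control set: wells without proteasome as full block, compound-free enzyme plus substrate as uninhibited.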
# PfM18AAP inh = blocks P. falciparum M18 aspartyl aminopeptidase | recombinant PfM18AAP, H-Glu-NHMec fluorogenic cleavage | inhibition, % at 7.35 µM | 290,000 compounds, 1.2% hits | AID 1822;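 active = inhibition above the campaign mean inhibition over all tested compounds plus 3 SD, cut at about 28% in these data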;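 also: 0% = plate median of test compound wells and 100% = 2 mM ZnCl2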
# Rtt109 Vps75 = blocks Candida albicans Rtt109/Vps75 acetyltransferase activity; Q5AAJ8; purified Rtt109/Vps75, ThioGlo CoA-SH fluorescence, 4 h; inhibition, % at 34.9 µM; 330,000 compounds, 0.16% hits; AID 540336;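 active = inhibition of at least 50% in every replicate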
# FAS-TE inh = FAS thioesterase (human) inhibition | P49327 | recombinant FAS-TE, OMFH fluorogenic substrate, fluorescence endpoint | inhibition, % at 15 µM | 360,000 compounds, 0.67% hits | AID 602261;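 active = compounds whose normalised, plate-corrected inhibition of enzyme fluorescence in the single-dose primary screen is 50% or more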;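 also: 0% = DMSO with enzyme and 100% = substrate without enzyme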
# ALR H2O2 inh = human ALR oxidase inhibition via reduced H2O2; P55789; purified ALR, DTT oxidation, H2O2 HRP-luminol luminescence; inhibition, % (no concentration beside the values); 290,000 compounds, 3.8% hits;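 active = mean replicate inhibition above about 79%, with every replicate also reaching it, limit read from the data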
# Target sequence (P55789 whole entry, looked up): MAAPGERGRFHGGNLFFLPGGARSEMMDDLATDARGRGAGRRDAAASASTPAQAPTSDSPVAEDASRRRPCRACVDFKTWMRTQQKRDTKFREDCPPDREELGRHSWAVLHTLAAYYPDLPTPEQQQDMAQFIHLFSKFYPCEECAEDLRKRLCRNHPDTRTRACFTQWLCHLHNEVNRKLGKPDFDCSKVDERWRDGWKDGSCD
# Active calls of the source: *; i = inactive; ? = inconclusive; . = not tested or not shown; ! = not active in a repeat.
SMILES,HDAC3 inh,UCH37 inh,PfM18AAP inh,Rtt109 Vps75,FAS-TE inh,ALR H2O2 inh
COc1ccc(N2CCN(C(=O)Nc3ccccc3C)CC2)cc1,-2,4,-6,.,-8,54
COc1cc(/C=C2/NC(=O)N(Cc3ccccc3F)C2=O)ccc1Oc1ccc([N+](=O)[O-])cn1,.,.,6,-1,12,.
O=C(Nc1nnc(SCc2cccnc2)s1)C1CC(=O)N(c2ccc(F)cc2)C1 (centres undefined),4,1,3,-3,-1,97*
COc1cccc(-c2nc(CS(=O)(=O)CC(=O)NC3CCC(C)CC3)c(C)o2)c1 (centres undefined),-2,2,-1,8,9,31
CC(C)(C)C(=O)ON=C(N)COc1cccc(Cl)c1,.,4,.,.,.,.
Cc1cc(NN=Cc2ccc(O)cc2O)c2ccccc2n1,.,-12,.,.,.,.
CCOP(=O)(OCC)C(=NOC(=O)c1ccccc1C)C(N)=O,.,4,.,.,.,.
CCOC(=O)/C=C1\Nc2ccccc2OC1=O,-7,3,5,0,-11,93*
Nc1nonc1-n1nnc(C(=O)NN=Cc2cc(Br)ccc2O)c1CSC1=NCCS1,.,-6,.,.,.,.
COc1ccc(NC2CCCN(C(=O)CCCn3cncn3)C2)cc1 (centres undefined),-3,.,-7,-4,-5,99*
O=C(NNc1ccc([N+](=O)[O-])cc1)C1C2CCCCC21 (centres undefined),2,-4,59*,-2,14,-7
COc1cc(-c2nnc3sc(-c4ccco4)nn23)cc(OC)c1OC,7,5,-2,0,-8,98*
COc1ccccc1C(=O)NN=C(C)CC(=O)Nc1ccc(Nc2ccccc2)cc1,.,4,.,.,.,.
CCOc1ccccc1OCC(=O)Nc1nc2ccccc2[nH]1,0,4,3,5,-9,-10
O=C1/C(=C/c2ccc(O)c(O)c2)Oc2cc(O)ccc21,11,3,.,-5,-2,98*
CCOC(=O)CSc1nc2ccc(N)cc2s1,-5,-2,6,5,-4,99*
O=C(O)CSCC(=O)Nc1cc(C(F)(F)F)ccc1Cl,2,-1,3,66*,-13,-16
CCOc1ccc(-n2ccnc(SCC(=O)Nc3ccc(CC)cc3)c2=O)cc1,-4,-134,.,-5,-6,99*
O=C(O)C1CSC(c2coc3ccccc3c2=O)N1 (centres undefined),-18,-7,29*,-3,-13,99*
COC(=O)Nc1ccc(SCC(=O)c2ccccc2)cc1,-1,6,-4,5,2,99*
COc1ccc(C=NNS(=O)(=O)c2ccc(Br)cc2)cc1COc1ccccc1[N+](=O)[O-],.,6,.,.,.,.
CN(C)CCCn1c2c(c(SCC(=O)Nc3ccc4c(c3)OCO4)nc1=O)CCC2,0,7,.,0,-6,98*
N#CC(C(=O)O)=C1CCCC1,0,-2,-1,4,-4,-4
Cc1ccc(C=NNC(=O)c2nnn(-c3nonc3N)c2CNc2ccccc2)cc1,.,6,.,.,.,.
CCc1ccc(CNc2ccc3c(c2)ncn3C(C)(C)C)cc1,-5,-3,13,7,-2,75
SMILES,HDAC3 inh,UCH37 inh,PfM18AAP inh,Rtt109 Vps75,FAS-TE inh,ALR H2O2 inh
O=C(COC(=O)CSc1ccc([N+](=O)[O-])cc1)NCC1CCCO1 (centres undefined),1,6,5,2,-1,99*
N=c1sccn1CC(=O)Nc1ccc(SC(F)F)cc1,0,5,-15,-2,-19,98*
CCCNC(=O)CC(C)=NNC(=O)COc1ccc(C)cc1Br,.,1,.,.,.,.
Cc1ccc(C)c(SCC(=O)N(C)CC(=O)Nc2ccc(N3CCOCC3)cc2)c1,0,4,.,-3,-1,98*
CCCCC1(C)OC(=O)C(=Cc2ccc(-c3ccc(Cl)c(C(=O)O)c3)o2)C(=O)O1 (centres undefined),9,0,25,3,-7,98*
COc1cc(/C=N/NC(=O)c2ccc(O)cc2)ccc1Oc1ccc([N+](=O)[O-])cn1,0,.,2,6,14,92*
COC(=O)c1ccc(Cn2c(O)c(N=NC(N)=S)c3ccccc32)o1,39*,.,7,-19,17,2
Cc1ccc(Nc2nnc(SCC(=O)Nc3ccccc3[N+](=O)[O-])s2)cc1,2,4,0,-15,4,-1
COc1cc(/C=C2\Oc3cc(O)ccc3C2=O)ccc1O,10,-30,.,-143,-8,97*
CC1CCCN(c2ccc([N+](=O)[O-])s2)C1 (centres undefined),.,15,2,-4,11,.
CC(=O)CN1Cc2ccccc2C1=NC(=O)Nc1ccccc1,.,1,.,.,.,.
Cc1cc(C)c2c(=O)[nH]c(SCC(=O)Nc3ccc(N(C)C)cc3)nc2n1,4,4,7,9,-5,99*
Cc1cccc(-c2n[nH]c(=S)n2N=Cc2ccc(C)s2)c1,.,1,.,.,.,.
CC(=O)ON=C(N)c1cnn2c(C(F)(F)F)cc(C(F)(F)F)nc12,.,2,.,.,.,.
COc1ccc(-n2c(C)cc(/C=N/Nc3nnc(C)n3N)c2C)cc1,5,.,48*,0,-5,-1
C=CCc1ccccc1OCCOc1ccc([N+](=O)[O-])cc1C=NNC(N)=O,.,0,.,.,.,.
Cc1nnc(SC2CC(=O)N(c3ccccc3)C2=O)s1 (centres undefined),1,3,-37,100*,-5,16
O=C(Nc1ncc([N+](=O)[O-])s1)c1cccs1,?,13,-4,-26,6,97*!
FC(F)(F)c1ccc(C=NNC(=S)NC2CCCCC2)cc1,.,3,.,.,.,.
Cc1cc(C)n(-c2ccc(Oc3ccccc3)c(S(=O)(=O)O)c2)n1,-4,3,-2,7,-4,8
Cn1nccc1C(=O)NN=Cc1ccccc1[N+](=O)[O-],.,7,.,.,.,.
Cc1ccccc1-c1nc(CS(=O)(=O)CC(=O)NCCc2ccccc2)c(C)o1,6,3,-1,3,13,-8
COc1ccc(C=c2sc(=CC(=O)c3ccc(C)cc3)[nH]c2=O)c(OC)c1,.,10,.,.,.,.
Cc1cc(-c2c(C)[nH]n(-c3ccccc3)c2=O)n[nH]1,-3,4,-5,8,-9,81*
COc1ccc(-c2c(C)nc3c(-c4ccsc4)cnn3c2N)cc1,5,i,-5,-9,-2,-3
CC(C)(C)OC(=O)[C@H](Cc1ccccc1)NC(=O)c1nc[nH]c1C(=O)NCC(=O)OCc1ccccc1,?,-1,-2,0,35,.
CC(/C=C1\SC(=S)N(C(C(=O)O)c2ccccc2)C1=O)=C\c1ccccc1 (centres undefined),15,12,5,66*,12,10
CCN(CC)S(=O)(=O)c1ccccc1C=NO,.,3,.,.,.,.
CCc1c(C)[nH]n(-c2nc(-c3ccccc3)cs2)c1=O,2,2,12,0,2,97*
CC(=O)Nc1ccc(N2CCCCC2)cc1,1,0,4,-1,-12,99*
